Measurements published in ChEMBL document CHEMBL4270599, “Synthesis of a 3'-C-ethynyl-β-d-ribofuranose purine nucleoside library: Discovery of C7-deazapurine analogs as potent antiproliferative nucleosides” (Eur J Med Chem, 2018).

How the values were obtained:
[1] = tested on: SN12C; experiment: Growth inhibition of human SN12C cells assessed as cell growth at 10^-7 M incubated for 48 hrs by sulforhodamine B assay relative to control; format: functional; conditions: read-out: Activity
[2] = tested on: A549; experiment: Growth inhibition of human A549/ATCC cells assessed as cell growth at 10^-7 M incubated for 48 hrs by sulforhodamine B assay relative to control; format: functional; conditions: A549, 48 h, read-out: Activity
[3] = tested on: SK-OV-3; experiment: Growth inhibition of human SKOV3 cells assessed as cell growth at 10^-8 M incubated for 48 hrs by sulforhodamine B assay relative to control; format: functional; conditions: SK-OV-3, 48 h, read-out: Activity
[4] = tested on: HCT-15; experiment: Growth inhibition of human HCT15 cells assessed as cell growth at 10^-8 M incubated for 48 hrs by sulforhodamine B assay relative to control; format: functional; conditions: HCT-15, 48 h, read-out: Activity
[5] = tested on: PC-3; experiment: Growth inhibition of human PC3 cells assessed as cell growth at 10^-5 M incubated for 48 hrs by sulforhodamine B assay relative to control; format: functional; conditions: PC-3, 48 h, read-out: Activity
[6] = tested on: HCT-116; experiment: Growth inhibition of human HCT116 cells assessed as cell growth at 10^-6 M incubated for 48 hrs by sulforhodamine B assay relative to control; format: functional; conditions: HCT-116, 48 h, read-out: Activity
[7] = tested on: CCRF-CEM; experiment: Growth inhibition of human CCRF-CEM cells assessed as cell growth at 10^-8 M incubated for 48 hrs by sulforhodamine B assay relative to control; format: functional; conditions: read-out: Activity
[8] = tested on: MCF7; experiment: Growth inhibition of human MCF7 cells assessed as cell growth at 10^-8 M incubated for 48 hrs by sulforhodamine B assay relative to control; format: functional; conditions: MCF7, 48 h, read-out: Activity
[9] = tested on: SN12C; experiment: Growth inhibition of human SN12C cells assessed as cell growth at 10^-5 M incubated for 48 hrs by sulforhodamine B assay relative to control; format: functional; conditions: read-out: Activity
[10] = tested on: SF-268; experiment: Growth inhibition of human SF268 cells assessed as cell growth at 10^-6 M incubated for 48 hrs by sulforhodamine B assay relative to control; format: functional; conditions: SF-268, 48 h, read-out: Activity
[11] = tested on: OVCAR-4; experiment: Growth inhibition of human OVCAR4 cells assessed as cell growth at 10^-6 M incubated for 48 hrs by sulforhodamine B assay relative to control; format: functional; conditions: OVCAR-4, 48 h, read-out: Activity
[12] = tested on: A498; experiment: Growth inhibition of human A498 cells assessed as cell growth at 10^-6 M incubated for 48 hrs by sulforhodamine B assay relative to control; format: functional; conditions: A498, 48 h, read-out: Activity
[13] = tested on: ACHN; experiment: Growth inhibition of human ACHN cells assessed as cell growth at 10^-8 M incubated for 48 hrs by sulforhodamine B assay relative to control; format: functional; conditions: read-out: Activity
[14] = tested on: SF-268; experiment: Growth inhibition of human SF268 cells assessed as cell growth at 10^-7 M incubated for 48 hrs by sulforhodamine B assay relative to control; format: functional; conditions: SF-268, 48 h, read-out: Activity
[15] = tested on: UO-31; experiment: Growth inhibition of human UO31 cells assessed as cell growth at 10^-8 M incubated for 48 hrs by sulforhodamine B assay relative to control; format: functional; conditions: UO-31, 48 h, read-out: Activity
[16] = tested on: TK-10; experiment: Growth inhibition of human TK10 cells assessed as cell growth at 10^-7 M incubated for 48 hrs by sulforhodamine B assay relative to control; format: functional; conditions: TK-10, 48 h, read-out: Activity
[17] = tested on: OVCAR-8; experiment: Growth inhibition of human OVCAR8 cells assessed as cell growth at 10^-8 M incubated for 48 hrs by sulforhodamine B assay relative to control; format: functional; conditions: OVCAR-8, 48 h, read-out: Activity
[18] = tested on: 786-0; experiment: Cytotoxicity against human 786-0 cells after 48 hrs by SRB assay; format: functional; conditions: 786-0, 48 h
[19] = tested on: DU-145; experiment: Growth inhibition of human DU145 cells assessed as cell growth at 10^-5 M incubated for 48 hrs by sulforhodamine B assay relative to control; format: functional; conditions: DU-145, 48 h, read-out: Activity
[20] = tested on: MOLT-4; experiment: Growth inhibition of human MOLT4 cells assessed as cell growth at 10^-7 M incubated for 48 hrs by sulforhodamine B assay relative to control; format: functional; conditions: MOLT-4, 48 h, read-out: Activity
[21] = tested on: SK-MEL-5; experiment: Cytotoxicity against human SK-MEL-5 cells after 48 hrs by SRB assay; format: functional; conditions: SK-MEL-5, 48 h
[22] = Antiproliferative activity against HMVEC-d cells after 4 days by Coulter counter method; format: cell-based; conditions: Homo sapiens, 96 h
Method in brief: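 Primary HUVEC, primary HMVEC-d and the HMEC-1 line seeded at 20,000 cells/well in gelatin-coated plates in EC growth medium (EGM2). After overnight incubation, 5-fold compound dilutions added. Cells proliferated four days with compound, then trypsinized and counted by Coulter counter to derive IC₅₀.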

[23] = tested on: OVCAR-5; experiment: Growth inhibition of human OVCAR5 cells assessed as cell growth at 10^-5 M incubated for 48 hrs by sulforhodamine B assay relative to control; format: functional; conditions: OVCAR-5, 48 h, read-out: Activity
[24] = tested on: A498; experiment: Growth inhibition of human A498 cells assessed as cell growth at 10^-7 M incubated for 48 hrs by sulforhodamine B assay relative to control; format: functional; conditions: A498, 48 h, read-out: Activity
[25] = tested on: RPMI-8226; experiment: Growth inhibition of human RPMI8226 cells assessed as cell growth at 10^-7 M incubated for 48 hrs by sulforhodamine B assay relative to control; format: functional; conditions: RPMI-8226, 48 h, read-out: Activity
[26] = tested on: SN12C; experiment: Cytotoxicity against human SN12C cells after 48 hrs by SRB assay; format: functional
[27] = tested on: SR; experiment: Growth inhibition of human SR cells assessed as cell growth at 10^-8 M incubated for 48 hrs by sulforhodamine B assay relative to control; format: functional; conditions: read-out: Activity
[28] = tested on: A549; experiment: Growth inhibition of human A549/ATCC cells assessed as cell growth at 10^-4 M incubated for 48 hrs by sulforhodamine B assay relative to control; format: functional; conditions: A549, 48 h, read-out: Activity
[29] = tested on: TK-10; experiment: Cytotoxicity against human TK10 cells after 48 hrs by SRB assay; format: functional; conditions: TK-10, 48 h
[30] = tested on: EKVX; experiment: Growth inhibition of human EKVX cells assessed as cell growth at 10^-6 M incubated for 48 hrs by sulforhodamine B assay relative to control; format: functional; conditions: read-out: Activity
[31] = tested on: SW-620; experiment: Growth inhibition of human SW620 cells assessed as cell growth at 10^-6 M incubated for 48 hrs by sulforhodamine B assay relative to control; format: functional; conditions: SW-620, 48 h, read-out: Activity
[32] = read-out: LC50 (the source's name)

C#C[C@@]1(O)[C@@H](CO)O[C@@H](n2cc(I)c3c(N)ncnc32)[C@@H]1O
growth at 0.1 µM [1]: 43 to 54%
growth at 0.1 µM [2]: 69 to 80%
growth at 0.01 µM [3]: 60 to 85%
growth at 0.01 µM [4]: 74 to 84%
growth at 10 µM [5]: 2%
growth at 1 µM [6]: 5 to 6%
growth at 0.01 µM [7]: 97%
growth at 0.01 µM [8]: 35 to 54%
growth at 10 µM [9]: 5 to 7%
growth at 1 µM [10]: 49 to 55%
growth at 1 µM [11]: 38 to 53%
growth at 1 µM [12]: 1 to 29%
growth at 0.01 µM [13]: 98%
growth at 0.1 µM [14]: 70 to 73%
growth at 0.01 µM [15]: 84 to 85%
growth at 0.1 µM [16]: 85 to 96%
growth at 0.01 µM [17]: 75 to 89%
GI50 ([18]; read-out: GI50): 0.236 to 0.334 µM
TGI ([18]; read-out: TGI): 3.24 µM
LC50 (lethal concentration, 50% cell kill) ([18]; read-out: pLC50 (converted)): > 100 µM
TGI ([18]; read-out: pTGI (converted)): 3.24 µM
growth at 10 µM [19]: 8 to 11%
growth at 0.1 µM [20]: 39 to 52%
GI50 ([21]; read-out: GI50): 0.179 to 0.243 µM
CC50 [21, 32]: > 100 µM
TGI ([21]; read-out: TGI): 2.09 to 5.2 µM
IC50 [22]: < 0.00128 µM
growth at 10 µM [23]: 2 to 6%
growth at 0.1 µM [24]: 74 to 89%
growth at 0.1 µM [25]: 71 to 90%
GI50 ([26]; read-out: GI50): 0.069 to 0.138 µM
TGI ([26]; read-out: TGI): > 100 µM
CC50 ([26]; read-out: pLC50 (the source's name) (converted)): > 100 µM
TGI ([26]; read-out: pTGI (converted)): > 100 µM
growth at 0.01 µM [27]: 94 to 96%
growth at 100 µM [28]: 4 to 8%
GI50 ([29]; read-out: GI50): 0.551 to 0.572 µM
CC50 [29, 32]: > 100 µM
TGI ([29]; read-out: TGI): 5.51 µM
TGI ([29]; read-out: pTGI (converted)): 5.5 µM
growth at 1 µM [30]: 33 to 38%
growth at 1 µM [31]: 12 to 17%
